Measurements reported in ChEMBL document CHEMBL5113552, “(-)-Epigallocatechin Gallate is a Noncompetitive Inhibitor of NAD Kinase” (ACS Med Chem Lett, 2022).
Active and inactive are the calls of the source. The rule behind the calls is not given here.

Key:
[1] = target: T1, NAD kinase (Homo sapiens, UniProt O95544); assay: Inhibition of NADK (unknown origin) by HPLC analysis
T1 sequence (O95544 whole entry): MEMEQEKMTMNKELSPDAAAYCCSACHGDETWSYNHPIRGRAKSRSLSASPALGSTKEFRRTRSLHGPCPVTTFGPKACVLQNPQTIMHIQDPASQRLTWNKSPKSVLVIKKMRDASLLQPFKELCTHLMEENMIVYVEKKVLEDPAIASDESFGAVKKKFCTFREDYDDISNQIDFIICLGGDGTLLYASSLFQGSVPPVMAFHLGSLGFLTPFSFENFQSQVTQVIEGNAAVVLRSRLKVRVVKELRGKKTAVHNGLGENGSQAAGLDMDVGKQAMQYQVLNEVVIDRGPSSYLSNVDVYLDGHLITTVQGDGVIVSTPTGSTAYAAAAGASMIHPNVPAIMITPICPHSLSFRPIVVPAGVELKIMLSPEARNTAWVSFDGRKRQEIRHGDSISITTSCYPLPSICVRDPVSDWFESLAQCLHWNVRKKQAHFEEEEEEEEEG

[2] = target: T1, NAD kinase; assay: Inhibition of human NADK by HPLC analysis
[3] = target: T1, NAD kinase; assay: Binding affinity to N-terminal full length NADK (unknown origin) expressed in Escherichia coli BL21(DE3) cells assessed as dissociation constant by surface plasmon resonance assay
[4] = target: T1, NAD kinase; assay: Inhibition of NADK delta 95 kinase domain (unknown origin) at 80 uM measured after 30 mins by […]
[5] = target: T2, NAD kinase (Homo sapiens) (UniProt O95544); assay: Binding affinity to human NADK (410 to 418 residues) assessed as decrease in deuterium incorporation at 80 uM measured after 30 mins by HDX-MS analysis; parameters: scale not given: the % may be the effect or the level left
T2 sequence (whole entry): T1 sequence (O95544 whole entry)

[6] = target: T2, NAD kinase (Homo sapiens); assay: Binding affinity to human NADK (155 to 164 residues) assessed as decrease in deuterium incorporation at 80 uM measured after 30 mins by HDX-MS analysis; parameters: scale not given: the % may be the effect or the level left
[7] = target: T2, NAD kinase (Homo sapiens); assay: Binding affinity to human NADK (345 to 365 residues) assessed as decrease in deuterium incorporation at 80 uM measured after 30 mins by HDX-MS analysis; parameters: scale not given: the % may be the effect or the level left
[8] = system: PC-9; assay: Cytotoxicity against human PC-9 cells harboring wild type KRAS assessed as inhibition of cell growth at 60 uM measured on day 4; format: functional, cell-based
Procedure, shortened: (§1)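 Lung cancer cell lines (PC-9 KRAS WT, A549 KRAS G12S, H358 and H23 KRAS G12C) exposed to a range of concentrations. Growth curves were built by following cell number over days (day 4 is cited) against a DMSO control. n = 3 replicates; significance was judged at P < 0.05, 0.01 and 0.001.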

[9] = system: A549; assay: Cytotoxicity against human A549 cells harboring KRAS […] mutant assessed as inhibition of cell growth at 30 uM; format: functional, cell-based
[10] = system: NCI-H358; assay: Cytotoxicity against human H358 cells harboring KRAS G12C mutant assessed as inhibition of cell growth at 30 uM; format: functional; procedure, shortened: as §1
[11] = system: NCI-H23; assay: Cytotoxicity against human H23 cells harboring KRAS G12C mutant assessed as inhibition of cell growth at 30 uM; format: functional; procedure, shortened: as §1
[12] = system: A549; assay: Cytotoxicity against human A549 cells harboring KRAS G12S mutant assessed as inhibition of cell growth at 50 uM
[13] = target: T1, NAD kinase; assay: Non-competitive inhibition of N-terminal full length NADK (unknown origin) expressed in Escherichia coli BL21(DE3) cells by enzymatic activity assay
[14] = system: CCRF-CEM; assay: Cytotoxicity against human CCRF-CEM cells assessed as inhibition of cell growth; format: functional, cell-based
[15] = system: MOLT-4; assay: Cytotoxicity against human MOLT-4 cells assessed as inhibition of cell growth; format: functional, cell-based
[16] = system: RL; assay: Cytotoxicity against human RL cells assessed as inhibition of cell growth; format: functional, cell-based
[17] = Cytotoxicity against human C85 cells assessed as inhibition of cell growth; format: functional, cell-based; conditions: CCCL-1

In the case of `Oc1cc(O)c2c(c1)O[C@H](c1cc(O)c(O)c(O)c1)[C@H](O)C2` [EPIGALLOCATECHIN], the IC50 [1] is reported as > 100 µM.

For `Nc1ncnc2c1nc(Br)n2[C@@H]1O[C@H](CSSC[C@H]2O[C@@H](n3c(Br)nc4c(N)ncnc43)[C@H](O)[C@@H]2O)[C@@H](O)[C@H]1O`, the Ki [2] was 6 µM.

`O=C(O[C@@H]1Cc2c(O)cc(O)cc2O[C@@H]1c1cc(O)c(O)c(O)c1)c1cc(O)c(O)c(O)c1` [EPIGALOCATECHIN GALLATE] gave a Kd [3] of 1.78 µM, an IC50 [4] of 0.96 µM and an Activity [5] of 21.8%. The Activity [6] was 12.9%, the Activity [7] was 21.1% and the Activity [8] was “Active”. The Activity [9] was “Active”, the inhibition at 30 µM [10] was 100% and the inhibition at 30 µM [11] was 100%. The inhibition at 50 µM [12] was 100% and the Ki [13] was 3.28 µM.

For `Oc1cc(O)c2c(c1)O[C@@H](c1cc(O)c(O)c(O)c1)[C@H](O)C2` [(-)-GALLOCATECHIN], the IC50 [1] was > 100 µM.

`Nc1ncnc2c1ncn2[C@@H]1O[C@H](CSSC[C@H]2O[C@@H](n3cnc4c(N)ncnc43)[C@H](O)[C@@H]2O)[C@@H](O)[C@H]1O` showed a Ki [2] of 45 µM.

`NC(=S)c1cccnc1` showed an IC50 [14] of 10 µM, an IC50 [15] of 10 µM and an IC50 [16] of 10 µM. It also gave an IC50 [17] of 10 µM.

`Nc1ncnc2c1ncn2[C@@H]1O[C@H](CSSC[C@H]2O[C@@H](n3c(Br)nc4c(N)ncnc43)[C@H](O)[C@@H]2O)[C@@H](O)[C@H]1O` gave a Ki [2] of 6 µM.
